{"source": "ChEMBL document CHEMBL1139250", "about": "“2,6,9-Trisubstituted purine derivatives as protein A mimetics for the treatment of autoimmune diseases” (Bioorg Med Chem Lett, 2009)", "note": "Calls of active or inactive are those of the source. No cut-off for these calls is given here."}
{"biological_target": "not listed separately", "experiment": "(§1) Displacement of protein A from human IgG antibody by competitive ELISA", "summary_of_the_method": "(§2)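 Competitive ELISA in which test compounds compete with protein A for binding to human IgG; IC50 determined in PBS.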", "units": {"IC50": "µM"}}
{"smiles": "CC(Nc1nc(Nc2cccc(N)c2)c2ncn(CCc3ccc(N)cc3)c2n1)c1cccc(N)c1", "note": "(configuration not stated)", "IC50": 14}
{"smiles": "COC(=O)c1ccc(Cn2cnc3c(Nc4cccc(N)c4)ncnc32)cc1", "IC50": 0.3}
{"smiles": "Nc1ccc(CCn2cnc3c(Nc4cccc(N)c4)nc(NCCO)nc32)cc1", "IC50": 64}
{"smiles": "Nc1cccc(Nc2ncnc3c2ncn3CCc2cccc(F)c2)c1", "IC50": 0.5}
{"smiles": "Nc1ccc(CCn2cnc3c(Nc4cccc(N)c4)nc(NC4CCCCC4)nc32)cc1", "IC50": 9}
{"smiles": "Nc1cccc(CCn2cnc3c(Nc4cccc(N)c4)ncnc32)c1", "IC50": 5.1}
{"smiles": "Nc1cccc(Nc2ncnc3c2ncn3Cc2ccc(Cl)cc2)c1", "IC50": 0.5}
{"smiles": "Cc1ccc(CCn2cnc3c(Nc4cccc(N)c4)ncnc32)cc1", "IC50": 1.5}
{"smiles": "Nc1cccc(Nc2ncnc3c2ncn3Cc2cccc(Cl)c2)c1", "IC50": 0.4}
{"smiles": "Nc1cccc(Nc2ncnc3c2ncn3CCc2ccccc2)c1", "IC50": 2.3}
{"smiles": "Nc1cccc(Nc2ncnc3c2ncn3CCc2ccc(Cl)cc2)c1", "IC50": 3.6}
{"smiles": "Nc1ccc(CCn2cnc3c(Nc4cccc(N)c4)ncnc32)cc1", "IC50": 1}
{"smiles": "CC(C)Nc1nc(Nc2cccc(N)c2)c2ncn(CCc3ccc(N)cc3)c2n1", "IC50": 1.1}
{"smiles": "Nc1cccc(Nc2ncnc3c2ncn3CCc2ccc3ccccc3c2)c1", "IC50": 12.5}
{"smiles": "CC(c1cccc(F)c1)n1cnc2c(Nc3cccc(N)c3)ncnc21", "note": "(configuration not stated)", "IC50": 0.2}
{"smiles": "Nc1cccc(Nc2ncnc3c2ncn3Cc2cccc(F)c2)c1", "IC50": 1.8}
{"smiles": "Nc1ccc(CCn2cnc3c(Nc4cccc(N)c4)nc(NCc4ccccc4)nc32)cc1", "IC50": 1.8}
{"smiles": "Nc1cccc(Nc2ncnc3c2ncn3CCOc2ccccc2)c1", "IC50": 0.2}
{"smiles": "Nc1cccc(Nc2ncnc3c2ncn3CCOc2ccc(Cl)cc2)c1", "IC50": 0.5}
{"smiles": "Nc1ccc(Cn2cnc3c(Nc4cccc(N)c4)ncnc32)cc1", "IC50": 0.2}
{"smiles": "Nc1cccc(Nc2ncnc3c2ncn3CCOc2ccc(F)cc2)c1", "IC50": 0.3}
{"smiles": "Nc1ccc(CCn2cnc3c(Nc4cccc(N)c4)nc(NCC4CC4)nc32)cc1", "IC50": 0.6}
{"smiles": "Nc1ccc(CCn2cnc3c(Nc4cccc(N)c4)nc(NC4CC4)nc32)cc1", "IC50": 13}
{"smiles": "CC(C)(C)CNc1nc(Nc2cccc(N)c2)c2ncn(CCc3ccc(N)cc3)c2n1", "IC50": 6}
{"smiles": "Nc1ccc(CCn2cnc3c(Nc4cccc(N)c4)nc(NC4CCCC4)nc32)cc1", "IC50": 0.2}
{"smiles": "Nc1cccc(Nc2ncnc3c2ncn3CCCOc2ccccc2)c1", "IC50": 0.6}
{"smiles": "Nc1cccc(Nc2ncnc3c2ncn3CCc2ccc(F)cc2)c1", "IC50": 0.6}
{"smiles": "Nc1cccc(Nc2ncnc3c2ncn3Cc2ccc(F)cc2)c1", "IC50": 1.7}
{"smiles": "Nc1ccc(CCn2cnc3c(Nc4cccc(N)c4)nc(NC4CCC4)nc32)cc1", "IC50": 2.3}
{"smiles": "CC(C)CNc1nc(Nc2cccc(N)c2)c2ncn(CCc3ccc(N)cc3)c2n1", "IC50": 22}
{"smiles": "Nc1cccc(Nc2ncnc3c2ncn3CC2CC2)c1", "IC50": 0.4}
{"smiles": "Nc1ccc(CCn2cnc3c(Nc4cccc(N)c4)nc(N)nc32)cc1", "IC50": 13}
{"smiles": "Nc1ccc(CCn2cnc3c(Nc4cccc(N)c4)nc(NCCCCCCO)nc32)cc1", "IC50": 4.8}
{"species": "Homo sapiens", "experiment": "as §1", "summary_of_the_method": "as §2"}
{"smiles": "Nc1ccc(CCn2cnc3c(Nc4cccc(F)c4)ncnc32)cc1", "Activity": "inactive"}
{"smiles": "Nc1ccc(CCn2cnc3c(NC4CCCC(N)C4)ncnc32)cc1", "note": "(configuration not stated)", "Activity": "inactive"}
{"smiles": "Nc1ccc(CCn2cnc3c(Nc4cccc(N)c4)nc(F)nc32)cc1", "Activity": "inactive"}
{"smiles": "Nc1ccc(CCn2cnc3c(NCC4CCCNC4)ncnc32)cc1", "note": "(configuration not stated)", "Activity": "inactive"}
{"smiles": "COc1cccc(Nc2ncnc3c2ncn3CCc2ccc(N)cc2)c1", "Activity": "inactive"}
{"smiles": "NCCNc1nc(Nc2cccc(N)c2)c2ncn(CCc3ccc(N)cc3)c2n1", "Activity": "inactive"}
{"smiles": "Nc1ccc(CCn2cnc3c(Nc4cccc(N)c4)nc(NCCCCO)nc32)cc1", "Activity": "inactive"}
{"smiles": "Nc1ccc(CCn2cnc3c(N4CCNCC4)ncnc32)cc1", "Activity": "inactive"}
{"smiles": "Nc1cccc(Nc2ncnc3c2ncn3CCc2ccc(O)cc2)c1", "Activity": "inactive"}
{"smiles": "Nc1ccc(CCn2cnc3c(NC4CCNC4)ncnc32)cc1", "note": "(configuration not stated)", "Activity": "inactive"}
{"test_system": "Mus musculus", "experiment": "Effect on oxazolone-induced delayed type hypersensitivity in mouse assessed as ear thickness at 50 mg/kg, iv after 7 days challenged with oxazolone on day 3", "format": "functional", "summary_of_the_method": "(§3)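 Mice dosed intravenously with vehicle or test compound at 50 mg/kg on days 0, 1 and 2. Oxazolone (50 ll) applied to the right ear surface, first challenge day 3, second day 10. Ear thickness measured days 4–7 and 11–14; redness and crust formation also observed. Mice sacrificed day 14.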", "units": {"Activity": "mm"}}
{"smiles": "CN(Cc1cnc2nc(N)nc(N)c2n1)c1ccc(C(=O)N[C@@H](CCC(=O)O)C(=O)O)cc1", "note": "[METHOTREXATE]", "Activity": 0.17}
{"smiles": "Nc1ccc(CCn2cnc3c(Nc4cccc(N)c4)ncnc32)cc1", "Activity": 0.19}
{"test_system": "Mus musculus", "experiment": "Effect on oxazolone-induced delayed type hypersensitivity in mouse assessed as ear thickness at 50 mg/kg, iv after 14 days challenged with oxazolone on day 10", "format": "functional", "summary_of_the_method": "as §3", "units": {"Activity": "mm"}}
{"smiles": "CN(Cc1cnc2nc(N)nc(N)c2n1)c1ccc(C(=O)N[C@@H](CCC(=O)O)C(=O)O)cc1", "note": "[METHOTREXATE]", "Activity": 0.46}
{"smiles": "Nc1ccc(CCn2cnc3c(Nc4cccc(N)c4)ncnc32)cc1", "Activity": 0.56}
{"test_system": "Mus musculus", "experiment": "Effect on oxazolone-induced delayed type hypersensitivity in mouse assessed as ear thickness at 50 or 150 mg/kg, po after 7 days challenged with oxazolone on day 3", "format": "functional, organism-based", "design": "dose 150 mg/kg", "summary_of_the_method": "(§4)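 Oxazolone DTH protocol: 50 ll oxazolone applied to the right ear surface, challenged day 3 and day 10. Ear thickness measured days 4–7 and 11–14. Compound given orally at 50 or 150 mg/kg daily from day 0 to day 13. Hydrocortisone served as comparator.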"}
{"smiles": "Nc1ccc(CCn2cnc3c(Nc4cccc(N)c4)ncnc32)cc1", "Activity": "Active"}
{"test_system": "Mus musculus", "experiment": "Effect on oxazolone-induced delayed type hypersensitivity in mouse assessed as ear thickness at 50 or 150 mg/kg, po after 14 days challenged with oxazolone on day 10", "format": "functional, organism-based", "design": "dose 150 mg/kg", "summary_of_the_method": "as §4"}
{"smiles": "Nc1ccc(CCn2cnc3c(Nc4cccc(N)c4)ncnc32)cc1", "Activity": "Active"}
{"test_system": "Rattus norvegicus", "experiment": "Reduction in synovitis damage in Freund's adjuvant-induced arthritis Lewis rat model at 25 mg/kg, iv after 21 days relative to control", "format": "functional", "design": "scale not given: the % may be the effect or the level left", "summary_of_the_method": "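Female Lewis rats; arthritis induced by footpad injection of lyophilized Mycobacterium butyricum in mineral oil, monitored for 3 weeks. Intravenous dosing on days −3, −2, −1 pre-adjuvant and days 10, 11, 12 post-adjuvant; body weight recorded. Arthritis (inflammatory) index derived from joint circumference in mm via a geometric formula; incidence and severity scored.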", "units": {"Activity": "%"}}
{"smiles": "CN(Cc1cnc2nc(N)nc(N)c2n1)c1ccc(C(=O)N[C@@H](CCC(=O)O)C(=O)O)cc1", "note": "[METHOTREXATE]", "Activity": 20}
{"smiles": "Nc1ccc(CCn2cnc3c(Nc4cccc(N)c4)ncnc32)cc1", "Activity": 25}
{"test_system": "Rattus norvegicus", "experiment": "Reduction in synovitis damage in Freund's adjuvant-induced arthritis Lewis rat model at 50 mg/kg, po after 21 days relative to control", "format": "functional", "design": "scale not given: the % may be the effect or the level left", "units": {"Activity": "%"}}
{"smiles": "Nc1ccc(CCn2cnc3c(Nc4cccc(N)c4)ncnc32)cc1", "Activity": 30}
